# Assay results gathered from unrelated publications.
# Compare with care: the assays were run in different laboratories.
# Target: Serine/threonine-protein kinase 26 (STK26, Homo sapiens, UniProt Q9P289)
Compound,read-out,action,method,tested at,quantity,result
CC#CC(=O)N1CCC[C@H]1c1nc(-c2ccc(C(=O)Nc3ccccn3)cc2)c2c(N)nccn12,enzyme activity,inhibitor,,1 µM,inhibition,0%
Cc1cc(O)c(-c2ccc([C@@H](C)CN(C)C)cc2)c2c1[nH]c(=O)c1sccc12,enzyme activity,inhibitor,,0.1 µM,inhibition,19.3%
CN1CCN(C(=O)c2ccc(NC(=O)Nc3ccc(N(C)c4ccnc(Nc5ccc(CS(C)(=O)=O)cc5)n4)cc3)cc2)CC1,binding,,competition with immobilised ligand,1 µM,remaining binding,11%
CCCCC(=O)Nc1ccc(-c2ccc3ncn(CCC)c(=O)c3c2)cn1,binding,,competition with immobilised ligand,0.5 µM,remaining binding,100%
COc1ccc2[nH]c3c4[nH]c5ccc(OC)cc5c4c4c(c3c2c1)C(=O)NC4=O,binding,,competition with immobilised ligand,1 µM,remaining binding,85%
C1=C/COCc2cc(ccc2OCCN2CCCC2)Nc2nccc(n2)-c2cccc(c2)COC/1,binding,,,0.1 µM,remaining binding,74%
CC(C)S(=O)(=O)c1ccc2nccc(Nc3ccc4sc(C5CCCC5)nc4c3)c2c1,enzyme activity,inhibitor,,1 µM,activity vs control,84%
CO[C@@H]1[C@H](N(C)C(=O)c2ccccc2)C[C@H]2O[C@]1(C)n1c3ccccc3c3c4c(c5c6ccccc6n2c5c31)C(=O)NC4,enzyme activity,inhibitor,,1 µM,inhibition,47%
